Test results reported in ChEMBL document CHEMBL4024789, “Neutral Porphyrin Derivative Exerts Anticancer Activity by Targeting Cellular Topoisomerase I (Top1) and Promotes Apoptotic Cell Death without Stabilizing Top1-DNA Cleavage Complexes” (J Med Chem, 2018).
pIC50: −log10 of the molar value. Active and inactive are the calls of the source. The calls are words filed in the database; no cut-off is given here.

Assays:
MCF7 [1] = experiment: Cytotoxicity against human MCF7 cells assessed as reduction in cell viability by MTT assay; type: functional, cell-based
Summary of the method: (§1)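 Survival of each cell line measured across a range of compound concentrations. Percent inhibition of viability at each concentration calculated against untreated control and IC50 estimated. MEFs were TDP1+/+ and TDP1–/– primary cells. Mean ± SD of at least three experiments in duplicate.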

[2] = Cytotoxicity against human NIH:OVCAR3 cells assessed as reduction in cell viability by MTT assay; type: functional, cell-based; conditions: OVCAR-3; summary of the method: as §1
MEF = experiment: Cytotoxicity against TDP1+/+ MEF assessed as reduction in cell viability by MTT assay; type: cell-based; conditions: Mus musculus; summary of the method: as §1
Bacteria = experiment: Induction of relaxed pBluescript SK(+) DNA intercalation (unknown origin) assessed as negative supercoiling at 50 to 300 uM after 15 mins by agarose gel electrophoresis method
Summary of the method: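 Top1 unwinding assay: relaxed DNA made by reacting excess Top1 with supercoiled pBS (SK+) plasmid (50 fmol), then incubated with compound at 50, 100 or 300 μM; m-AMSA and etoposide as reference intercalator/non-intercalator. Topoisomers resolved on agarose gel.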

[3] = target: T1, DNA topoisomerase 1 (Homo sapiens) (UniProt P11387); experiment: Inhibition of recombinant human topoisomerase-1 expressed in baculovirus infected sf9 cells assessed as reduction in cleavage complex formation with supercoiled pBS SK(+) DNA at 10 to 50 uM after 30 mins by ethidium bromide staining based agarose gel electrophoresis method
T1 sequence (whole entry): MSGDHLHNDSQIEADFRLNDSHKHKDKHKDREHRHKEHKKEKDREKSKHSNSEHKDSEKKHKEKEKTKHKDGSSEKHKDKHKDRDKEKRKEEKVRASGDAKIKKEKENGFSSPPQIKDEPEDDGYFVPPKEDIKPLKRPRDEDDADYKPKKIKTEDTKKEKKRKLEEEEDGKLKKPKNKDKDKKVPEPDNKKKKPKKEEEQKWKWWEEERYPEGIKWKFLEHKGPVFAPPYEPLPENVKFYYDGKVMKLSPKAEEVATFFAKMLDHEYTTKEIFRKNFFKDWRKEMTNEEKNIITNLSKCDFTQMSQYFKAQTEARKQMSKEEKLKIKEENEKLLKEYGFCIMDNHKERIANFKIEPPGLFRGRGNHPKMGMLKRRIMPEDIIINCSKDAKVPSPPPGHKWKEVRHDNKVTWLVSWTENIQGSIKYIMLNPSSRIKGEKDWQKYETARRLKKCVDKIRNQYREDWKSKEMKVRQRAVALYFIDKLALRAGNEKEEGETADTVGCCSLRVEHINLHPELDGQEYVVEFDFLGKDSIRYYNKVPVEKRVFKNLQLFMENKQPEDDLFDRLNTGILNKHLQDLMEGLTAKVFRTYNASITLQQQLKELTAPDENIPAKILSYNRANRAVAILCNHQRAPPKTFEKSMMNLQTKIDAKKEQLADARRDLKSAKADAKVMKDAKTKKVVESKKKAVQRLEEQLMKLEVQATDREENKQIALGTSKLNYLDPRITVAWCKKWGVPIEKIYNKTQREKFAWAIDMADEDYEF
Summary of the method: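 Plasmid cleavage assay: 50 fmol supercoiled pBS (SK+) with 100 fmol recombinant Top1 plus compound or CPT, or Top1 with CPT before compound addition, at 37 °C for 30 min. Nicked (form II) and supercoiled (form I) DNA resolved by gel.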

[4] = target: T1, DNA topoisomerase 1 (Homo sapiens); experiment: Inhibition of recombinant human topoisomerase-1 expressed in baculovirus infected sf9 cells at 1 uM using supercoiled pBS SK(+) DNA as substrate after 15 mins by ethidium bromide staining based agarose gel electrophoresis method relative to control
Summary of the method: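 Relaxation assay: 90 fmol supercoiled pBS (SK+) DNA with 30 fmol recombinant Top1 (Sf-9/baculovirus). Compound either preincubated with Top1 for 5 min before DNA addition, or added simultaneously with DNA; then 37 °C for 15 min. Vehicle 2% DMSO. Read on 1% agarose gel. EC50 from mean ± SD of three experiments.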

MCF7 [5] = experiment: Induction of DNA strand breaks in human MCF7 cells at 10 to 20 uM after 12 hrs by alkaline comet assay relative to control; type: functional
Summary of the method: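 MCF7 cells exposed 12 h; some pretreated with NAC (10 mM) for 30 min first. Alkaline comet assay; mean comet tail scored over 20–25 cells (average ± SEM).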

MCF7 [6] = experiment: Induction of ROS accumulation in human MCF7 cells at 10 uM up to 24 hrs by CM-H2DCFDA dye based spectrofluorometric method relative to control; type: functional
Summary of the method: (§2)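 MCF7 cells treated with 10 μM for the indicated times, with 0.2% DMSO as vehicle control, or pretreated with NAC (10 mM) for 30 min. ROS read as DCF fluorescence from CM-H2DCFDA. Mean ± SD of three independent experiments.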

[7] = target: T1, DNA topoisomerase 1 (Homo sapiens); experiment: Inhibition of recombinant human EGFP-tagged topoisomerase-1- DNA cleavage complex formation at 20 uM after 10 mins by FRAP assay
Summary of the method: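 FRAP in living MCF7 cells transiently expressing EGFP-human Top1, 37 °C chamber. Treatment was CPT 5 μM or compound 20 μM for 10 min, or CPT for 10 min then compound for 10 min. A subnuclear spot was bleached for 30 ms at 488 nm; curves normalized to the prebleach signal.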

HEK293 = experiment: Cytotoxicity against HEK293 cells assessed as reduction in cell viability by MTT assay; type: cell-based; conditions: Homo sapiens; summary of the method: as §1
MCF7 [8] = experiment: Induction of ROS accumulation in human MCF7 cells at 10 uM by CM-H2DCFDA dye based spectrofluorometric method; type: functional, cell-based; conditions: TDE = time-dependent effect; summary of the method: as §2
MCF7 [9] = experiment: Cytotoxicity against human MCF7 cells assessed as reduction in cell viability up to 10 uM in presence of CPT by MTT assay; type: functional, cell-based
Summary of the method: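 MCF7 cells pretreated with CPT (5 μM) for 12 h, then compound added at a range of concentrations. Viability inhibition calculated relative to control and IC50 estimated. Mean ± SD, at least three experiments in duplicate.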

MCF7 [10] = experiment: Induction of apoptosis in human MCF7 cells at 10 to 20 uM after 12 hrs in presence of ROS inhibitor NAC by Annexin V-FITC/propidium iodide staining based confocal laser microscopic method relative to control; type: functional, cell-based
Summary of the method: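 MCF7 cells treated for 12 h, with or without 30 min pretreatment with NAC (10 mM). Phosphatidylserine stained with annexin V-FITC, nuclei counterstained with propidium iodide, imaged by confocal microscopy. Annexin V(+) fraction scored from about 100 cells (average ± SEM).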

[11] = target: T1, DNA topoisomerase 1 (Homo sapiens); experiment: Ratio of compound effect for inhibition of recombinant human topoisomerase-1 expressed in baculovirus infected sf9 cells preincubated for 5 mins followed by substrate addition to compound effect for recombinant human topoisomerase-1 expressed in baculovirus infected sf9 cells simultaneously incubated with substrate
Summary of the method: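 Recombinant human Top1 purified from baculovirus-infected Sf-9 cells; 30 fmol enzyme with 90 fmol supercoiled pBS (SK+) DNA (3:1 molar ratio) in relaxation buffer. Compound either preincubated with enzyme 5 min before DNA, or added simultaneously; then 37 °C, 15 min. Relaxation on 1% agarose; % inhibition quantified, EC50 from three experiments (mean ± SD).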

MCF7 [12] = experiment: Cytotoxicity against human MCF7 cells transfected with control SiRNA assessed as reduction in cell viability by MTT assay; type: functional, cell-based
Summary of the method: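 MCF7 cells transfected with Top1 or control siRNA for 72 h; knockdown confirmed by Western blot with actin as loading control. Percent survival then plotted against compound concentration.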

HeLa = experiment: Cytotoxicity against human HeLa cells assessed as reduction in cell viability by MTT assay; type: functional, cell-based; summary of the method: as §1

- Activity (Bacteria): inactive
- inhibition [3]: Active
- inhibition [4]: 35 to 40%
- inhibition [7]: Active
- Ratio [11]: 2 to 3
Structure (SMILES): CN(C)c1ccc(-c2c3nc(c(-c4ccc(N(C)C)cc4)c4ccc([nH]4)c(-c4ccc(C(=O)O)cc4)c4nc(c(-c5ccc(C(=O)O)cc5)c5ccc2[nH]5)C=C4)C=C3)cc1
- pIC50 (MCF7 [1]): 5.66
- pIC50 [2]: 5.28
- pIC50 (MEF): < 5.00
- fold change (FC) (MCF7 [5]): 8
- fold change (FC) (MCF7 [6]): 3 - 5
- pIC50 (HEK293): < 5.00
- Activity (MCF7 [8]): Tde
- Activity (MCF7 [9]): inactive
- Activity (MCF7 [10]): inactive
- pIC50 (MCF7 [12]): 5.65
- pIC50 (HeLa): 5.38
